Experimental findings from ChEMBL document CHEMBL1938383, “Novel 5- and 6-subtituted benzothiazoles with improved physicochemical properties: potent S1P₁ agonists with in vivo lymphocyte-depleting activity” (Bioorg Med Chem Lett, 2012) are described below.

Series [1] concerns Rattus norvegicus. Description: Immunosuppressive activity in Lewis rat assessed as reduction of circulating lymphocytes at 10 mg/kg, po after 4 hrs. It counts as functional. On the set-up: scale not given: the % may be the effect or the level left. The method, boiled down: (§1)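 Female Lewis rats (250 g, 6–8 wk), acclimatized ≥1 week, N = 5/group. Given vehicle (20% captisol in water) or 10 mg/kg compound in 20% captisol/water by oral gavage (10 mL/kg). Killed by CO₂ 4 h post-dose, blood taken by cardiac puncture. Total blood lymphocytes counted and total plasma concentration measured. Significance vs vehicle by ANOVA/Dunnett's test.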

For series [2], the target named is T1, Sphingosine 1-phosphate receptor 1 (Homo sapiens, UniProt P21453). Description: Agonist activity at human S1P1 receptor expressed in U20S cells coexpressing eGFP assessed as receptor internalization after 1 hr by microscopy analysis. Type of series: functional, cell-based, U2OS. The method, boiled down:
(§2)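 hS1P1–eGFP U2OS cells held in serum-free medium 2 h, then exposed to compound 1 h at 37 °C. Cells fixed in 4% formaldehyde, nuclei stained with Hoechst, imaged by automated microscopy. Potency and efficacy from GFP-containing endosomes per cell plotted against concentration. Efficacy expressed relative to 0.200 µM S1P.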

Series [3] in a line: Ratio of plasma concentration in Lewis rat at 10 mg/kg, po after 4 hrs to EC50 for human S1P1 receptor expressed in U20S cells. It counts as ADME, organism-based. Also noted: dose 10 mg/kg, route oral. Conditions: in vivo.
Series [4] addresses T2, Sphingosine 1-phosphate receptor 3 (Homo sapiens, UniProt Q99500). Description: Agonist activity at human S1P3 receptor expressed in CHO cells coexpressing Gq/i5 protein by calcium flux assay. It counts as functional, cell-based. The method, boiled down: (§3)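 Ca²⁺ flux read-out in CHO cells stably co-expressing human S1P3 and chimeric Gq/i5 G-protein.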
(In general: Calcium assays in cells follow changes in intracellular calcium, usually with a dye or a luminescent sensor.)

Series [5] can be described thus: Plasma concentration in Lewis rat at 10 mg/kg, po after 4 hrs. It counts as ADME, organism-based. Also noted: dose 10 mg/kg, route oral. The method, boiled down:
as §1

The target in series [6] is T1, Sphingosine 1-phosphate receptor 1. Description: Agonist activity at human S1P1 receptor expressed in U20S cells coexpressing eGFP assessed as receptor internalization after 1 hr by microscopy analysis relative to S1P1. It counts as functional, cell-based. Conditions: U2OS. An outline of the steps: as §2
Series [7] has as its target T2, Sphingosine 1-phosphate receptor 3. Description: Agonist activity at human S1P3 receptor expressed in CHO cells coexpressing Gq/i5 protein by calcium flux assay relative to control. Type of series: functional, cell-based. An outline of the steps: as §3
For a further series, the species on record is Homo sapiens. Description: Selectivity ratio of EC50 for human S1P3 receptor to EC50 for human S1P1 receptor.
In series [8] the test system is Rattus norvegicus. Kind of series: Immunosuppressive activity in Lewis rat assessed as reduction of circulating lymphocytes at 1 mg/kg, po after 24 hrs. It counts as functional. On the set-up: scale not given: the % may be the effect or the level left.

T2 sequence (Q99500 whole entry): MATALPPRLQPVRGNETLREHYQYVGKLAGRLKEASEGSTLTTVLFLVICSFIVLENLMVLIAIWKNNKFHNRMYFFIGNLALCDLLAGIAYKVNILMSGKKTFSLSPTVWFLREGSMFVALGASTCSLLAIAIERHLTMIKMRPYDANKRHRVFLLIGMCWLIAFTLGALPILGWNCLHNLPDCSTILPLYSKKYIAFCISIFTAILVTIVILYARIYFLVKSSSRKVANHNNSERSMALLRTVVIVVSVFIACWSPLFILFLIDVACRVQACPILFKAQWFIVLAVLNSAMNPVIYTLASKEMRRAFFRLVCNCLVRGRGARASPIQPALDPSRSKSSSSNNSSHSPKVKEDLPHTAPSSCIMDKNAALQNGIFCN
T1 sequence (P21453 whole entry): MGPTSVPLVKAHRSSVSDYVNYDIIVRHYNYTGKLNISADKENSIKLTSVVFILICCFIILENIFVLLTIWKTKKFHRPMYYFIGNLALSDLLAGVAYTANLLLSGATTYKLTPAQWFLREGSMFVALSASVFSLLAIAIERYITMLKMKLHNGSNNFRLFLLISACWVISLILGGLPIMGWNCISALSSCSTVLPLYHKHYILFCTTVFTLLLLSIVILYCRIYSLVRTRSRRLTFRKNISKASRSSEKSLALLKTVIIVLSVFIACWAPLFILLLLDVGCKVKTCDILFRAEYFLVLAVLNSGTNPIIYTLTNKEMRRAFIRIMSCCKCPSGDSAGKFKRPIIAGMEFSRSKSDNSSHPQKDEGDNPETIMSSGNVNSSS

On to `CCC1SCCN1C(=O)c1ccc2nc(-c3ccc(CN4CC(C(=O)O)C4)cc3F)sc2c1` (single isomer, unassigned; (+)) [listing 1 of 2 here], for which the Activity in the series on Rattus norvegicus [1] is reported as 55%. For the same compound, the values for the concentration giving a half-maximal response (EC50) in series [2] and in [4] were 17 nM and 390 nM, respectively. Further, the Ratio in [3] was 10. Besides, the concentration in series [5] (in vivo, 4 h) amounted to 190 nM.

Consider `O=C(c1ccc2nc(-c3ccc(CN4CC(C(=O)O)C4)cc3F)sc2c1)c1ccccn1`, for which the EC50 is 1300 nM in series [2] and above 25000 nM in series [4]. Besides, the Efficacy in series [6] was determined as 50%.

Take `O=C(O)C1CN(Cc2ccc(-c3nc4ccc(C5(c6ccccc6)CC5)nc4s3)c(F)c2)C1`: the 50% effective concentration (EC50) in series [2] was 2 nM; in [4], 888 nM.

On to `O=C(O)C1CN(Cc2ccc(-c3nc4ccc(C(=O)N5CCSC5)cc4s3)c(F)c2)C1`, for which the EC50 was 2710 nM in [2] and 7420 nM in series [4]. Besides, the Efficacy in series [7] turned out to be 21%; in series [6] it was 110%.

On to `CCC1SCCN1C(=O)c1ccc2nc(-c3ccc(CN4CC(C(=O)O)C4)cc3F)sc2c1` (single isomer, unassigned; (+)) [listing 2 of 2 here], for which the Ratio EC50 in the series listed under Homo sapiens was 23. The Efficacy worked out at 82% in [7] and 107% in series [6].

For the compound `CC(c1ccc2sc(-c3ccc(CN4CC(C(=O)O)C4)cc3F)nc2c1)c1ccccn1` (racemic), the EC50 is 2370 nM in series [2] and above 25000 nM in series [4]. The Efficacy in series [6] was found to be 62%.

Regarding `CCC(c1ccc2nc(-c3ccc(CN4CC(C(=O)O)C4)cc3F)sc2c1)c1ccccn1` (single isomer, unassigned; (+)) [listing 1 of 2 here], the Efficacy in series [7] amounted to 30%; in series [6], 93%.

As to `CCC(c1ccc2nc(-c3ccc(CN4CC(C(=O)O)C4)cc3F)sc2c1)c1ccccn1` (single isomer, unassigned) [listing 1 of 2 here], the figures for the EC50 in series [2] and in series [4] were 100 nM and 2060 nM, respectively.

With `O=C(O)C1CN(Cc2ccc(-c3nc4cc(Cc5ccccn5)ccc4s3)c(F)c2)C1`, the Ratio EC50 in the series filed under Homo sapiens is above 37. Besides, the EC50 is 680 nM in [2] and above 25000 nM in [4]. In addition, the Efficacy in series [6] turned out to be 94%.

`O=C(O)C1CN(Cc2ccc(-c3nc4ccc(C(=O)N5CCCC5)cc4s3)c(F)c2)C1`: the values for the EC50 in [2] and in [4] were above 20000 nM and above 25000 nM, respectively.

On to `CCC(c1ccc2nc(-c3ccc(CN4CC(C(=O)O)C4)cc3F)sc2c1)c1ccccn1` (single isomer, unassigned; (+)) [listing 2 of 2 here], for which the EC50 in series [2] turned out to be 520 nM; in series [4], 9750 nM.

On to `O=C(O)C1CN(Cc2ccc(-c3nc4ccc(C(=O)N5CCCCC5)cc4s3)c(F)c2)C1`, for which the EC50 in series [2] was 1170 nM; in series [4], above 25000 nM. The Efficacy in [6] turned out to be 95%.

Consider `CCC(c1ccc2nc(-c3ccc(CN4CC(C(=O)O)C4)cc3F)sc2c1)c1ccccn1` (single isomer, unassigned) [listing 2 of 2 here], for which the Efficacy was found to be 82% in series [7] and 95% in [6].

`CC(C)C1SCCN1C(=O)c1ccc2nc(-c3ccc(CN4CC(C(=O)O)C4)cc3F)sc2c1` (racemic): the EC50 turned out to be 49 nM in series [2] and 900 nM in series [4]. Besides, the Efficacy worked out at 87% in series [7] and 96% in series [6].

In the case of `O=C(O)C1CN(Cc2ccc(-c3nc4ccc(Cc5ccccn5)cc4s3)c(F)c2)C1`, the 50% effective concentration (EC50) was 1960 nM in [2] and above 25000 nM in series [4]. Moreover, the Efficacy in series [6] came to 71%.

As for `CCC1SCCN1C(=O)c1ccc2nc(-c3ccc(CN4CC(C(=O)O)C4)cc3F)sc2c1` (stereo in doubt; (-)-11f) [listing 1 of 2 here], the Efficacy in [7] was 36%; in [6], 106%.

As to `CC1(C)SCCN1C(=O)c1ccc2nc(-c3ccc(CN4CC(C(=O)O)C4)cc3F)sc2c1`, the EC50 in [2] was 430 nM; in series [4] it was 2680 nM. In addition, the values for the Efficacy in [7] and in [6] were 72% and 80%, respectively.

`CC(c1ccc2nc(-c3ccc(CN4CC(C(=O)O)C4)cc3F)sc2c1)c1ccccn1` (racemic): the results for the EC50 in series [2] and in series [4] were 570 nM and above 25000 nM, respectively. For the same compound, in series [6], the Efficacy turned out to be 79%.

For `O=C(O)C1CN(Cc2ccc(-c3nc4ccc(C5(c6ccccn6)CC5)cc4s3)c(F)c2)C1`, the Ratio EC50 in the series listed under Homo sapiens is above 105. In addition, the EC50 in series [2] is 240 nM; in [4], above 25000 nM. Moreover, the Efficacy in series [6] stood at 90%.

On to `CC1SCCN1C(=O)c1ccc2nc(-c3ccc(CN4CC(C(=O)O)C4)cc3F)sc2c1` (racemic), for which the figures for the EC50 in series [2] and in series [4] were 42 nM and 2040 nM, respectively. The Efficacy in [7] was determined as 71%; in series [6] it was 90%.

As for `CCC1SCCN1C(=O)c1ccc2nc(-c3ccc(CN4CC(C(=O)O)C4)cc3F)sc2c1` (stereo in doubt; (-)-11f) [listing 2 of 2 here], in the series with Rattus norvegicus [1], the Activity was 24%. The EC50 in series [2] was found to be 150 nM; in series [4], 6240 nM. The concentration at 4 h in series [5] (Lewis, plasma) came to 130 nM.

In the case of `O=C(O)C1CN(Cc2ccc(-c3nc4ccc(C(=O)N5CCCCCC5)cc4s3)c(F)c2)C1`, the EC50 in series [2] is 2720 nM; in [4], above 25000 nM. Besides, the Efficacy in series [6] is 108%.

For the compound `O=C(O)C1CN(Cc2ccc(-c3nc4cc(Cc5ccccc5)ccc4s3)c(F)c2)C1`, the EC50 in series [2] was found to be 41 nM; in series [4] it was 1210 nM. The Activity in the series on Rattus norvegicus [8] is reported as 58%.

By EC50 is commonly meant the concentration giving half of the maximal effect.
